Converted amounts (≈) assume the structure as drawn. The source made the active and inactive calls. The rule behind the calls is not given here.
Legend:
Assay type in all cases: functional
HCT-15 = assay: Cytotoxicity against human HCT15 cells after 72 hrs; settings: for EC50: HCT-15, 72 h, read-out: ED50 (the source's name)
In short: (§1)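 Cells kept in RPMI with 10% FBS at 37 °C, 5% CO₂, 100% humidity. Log-phase cells were exposed in triplicate to 0.5–100 μg/mL of compound for 72 h at 37 °C. Cell concentration was measured by protein analysis. ED₅₀ (dose inhibiting 50% of control growth) was read from a semilog plot of concentration (μg/mL) against percent viable cells.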

[1] = (§2) Cytotoxicity against human UISO-SQC1 cells after 72 hrs; settings: UISO-SQC1, 72 h, read-out: ED50 (the source's name); in short: as §1
OVCAR-5 = assay: Cytotoxicity against human OVCAR5 cells after 72 hrs; settings: OVCAR-5, 72 h, read-out: ED50 (the source's name); in short: as §1
UISO-SQC1 = assay: as §2; in short: as §1

## CCCCC[C@H]1CCCCCCCCCC(=O)O[C@@H]2[C@@H](O[C@@H]3O[C@H](C)[C@@H](OC(=O)C(C)CC)[C@H](O)[C@H]3O)[C@H](C)O[C@@H](O[C@H]3[C@H](O[C@H]4[C@H](O1)O[C@H](C)[C@@H](O)[C@@H]4O)O[C@H](CO)[C@@H](O)[C@@H]3O)[C@@H]2OC(=O)C(C)CC (some centres not stated) [STANSIN 5]
HCT-15
  EC50: 24 µg/mL (≈ 23.5 µM)
[1]
  EC50: 4 µg/mL (≈ 3.91 µM)
OVCAR-5
  EC50: 1.5 µg/mL (≈ 1.47 µM)

## CCCCC[C@H]1CCCCCCCCCC(=O)O[C@@H]2[C@@H](O[C@@H]3O[C@H](C)[C@@H](OC(=O)C(C)C(C)O)[C@H](O)[C@H]3O)[C@H](C)O[C@@H](O[C@H]3[C@H](O[C@H]4[C@H](O1)O[C@H](C)[C@@H](O)[C@@H]4O)O[C@H](COC(=O)C(C)C(C)O)[C@@H](O)[C@@H]3O)[C@@H]2OC(=O)C(C)CC (some centres not stated) [STANSIN 3]
HCT-15
  EC50: > 24 µg/mL
OVCAR-5
  EC50: > 25 µg/mL

## CCCCC[C@H]1CCCCCCCCCC(=O)O[C@@H]2[C@@H](O[C@@H]3O[C@H](C)[C@@H](OC(=O)C(C)C)[C@H](O)[C@H]3O)[C@H](C)O[C@@H](O[C@H]3[C@H](O[C@H]4[C@H](O1)O[C@H](C)[C@@H](O)[C@@H]4O)O[C@H](CO)[C@@H](O)[C@@H]3O)[C@@H]2OC(=O)C(C)CC (some centres not stated) [STANSIN 4]
HCT-15
  Activity: inactive
UISO-SQC1
  Activity: inactive
OVCAR-5
  EC50: 5.5 µg/mL (≈ 5.45 µM)

## CCCCC[C@H]1CCCCCCCCCC(=O)O[C@@H]2[C@@H](O[C@@H]3O[C@H](C)[C@@H](OC(=O)C(C)C(C)O)[C@H](O)[C@H]3O)[C@H](C)O[C@@H](O[C@H]3[C@H](O[C@H]4[C@H](O1)O[C@H](C)[C@@H](O)[C@@H]4O)O[C@H](COC(=O)C(C)C(C)O)[C@@H](O)[C@@H]3O)[C@@H]2OC(=O)C(C)C (some centres not stated) [STANSIN 1]
HCT-15
  EC50: > 24 µg/mL
OVCAR-5
  EC50: > 25 µg/mL

## CCCCC[C@H]1CCCCCCCCCC(=O)O[C@@H]2[C@@H](O[C@@H]3O[C@H](C)[C@@H](OC(=O)C(C)C(C)O)[C@H](O)[C@H]3O)[C@H](C)O[C@@H](O[C@H]3[C@H](O[C@H]4[C@H](O1)O[C@H](C)[C@@H](O)[C@@H]4O)O[C@H](COC(=O)C(C)C(C)O)[C@@H](O)[C@@H]3O)[C@@H]2OC(=O)CC(C)C (some centres not stated) [STANSIN 2]
HCT-15
  EC50: > 24 µg/mL
OVCAR-5
  EC50: > 25 µg/mL

Source: ChEMBL document CHEMBL1148900, “Isolation and characterization of five new tetrasaccharide glycosides from the roots of Ipomoea stans and their cytotoxic activity” (2004)
